Laboratory results taken from ChEMBL document CHEMBL1821614, “Synthesis and biological evaluation of novel Mannich bases of 2-arylimidazo[2,1-b]benzothiazoles as potential anti-cancer agents” (Eur J Med Chem, 2011).
Active and inactive are the calls of the source. The rule behind the calls is not given here.

Key:
[1] = tested on: HeLa; assay: Cytotoxicity against human HeLa cells at 4 uM after 24 hrs by MTT assay; format: functional, cell-based
Outline: (§1)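 Cells were grown in DMEM with 10% FCS, penicillin and streptomycin at 37 °C under 5% CO2. They were seeded at 10,000 cells/well, left overnight, then treated 24 h. Medium was replaced with fresh medium, MTT was added and plates were held 2 h at 37 °C. Absorbance was read at 570 nm. Single-point runs used 4 µM. Data come from three independent experiments as mean ± S.D.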

[2] = tested on: HepG2; assay: Induction of cell cycle arrest in human HepG2 assessed as accumulation at S-phase at 4 uM after 24 hrs by propidium iodide staining based FACS analysis; format: functional
Outline: (§2)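 HepG2 cells were seeded at 5 × 10^5 per 60 mm dish and grown 24 h. Compound was added at 4 µM for a further 24 h. Cells were harvested with trypsin-EDTA, fixed in ice-cold 70% ethanol 30 min at 4 °C and treated with RNase A 30 min at 37 °C. They were stained with propidium iodide/citrate/Triton X-100 solution and phase distribution was read by flow cytometry.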

[3] = tested on: MCF7; assay: Selectivity ratio of IC50 for human HEK cells to IC50 for human MCF7 cells
Outline: (§3)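 Selectivity index was calculated as the MTT IC50 in normal HEK cells divided by the IC50 in the given cancer line.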

[4] = tested on: HepG2; assay: Induction of cell cycle arrest in human HepG2 assessed as accumulation at G2/M-phase at 4 uM after 24 hrs by propidium iodide staining based FACS analysis; format: functional; outline: as §2
[5] = tested on: HeLa; assay: Cytotoxicity against human HeLa cells after 24 hrs by MTT assay; format: functional, cell-based; outline: as §1
[6] = tested on: HepG2; assay: Cytotoxicity against human HepG2 cells at 4 uM after 24 hrs by MTT assay; format: functional, cell-based; outline: as §1
[7] = tested on: HepG2; assay: Induction of cell cycle arrest in human HepG2 assessed as accumulation at G0/G1-phase at 4 uM after 24 hrs by propidium iodide staining based FACS analysis; format: functional; outline: as §2
[8] = Cytotoxicity against human HEK cells after 24 hrs by MTT assay; format: cell-based; conditions: HEK293, 24 h
[9] = tested on: MCF7; assay: Cytotoxicity against human MCF7 cells after 24 hrs by MTT assay; format: functional, cell-based; conditions: MCF7, 24 h; outline: as §1
[10] = tested on: HepG2; assay: Selectivity ratio of IC50 for human HEK cells to IC50 for human HepG2 cells; outline: as §3
[11] = tested on: HeLa; assay: Selectivity ratio of IC50 for human HEK cells to IC50 for human HeLa cells; outline: as §3
[12] = tested on: MCF7; assay: Cytotoxicity against human MCF7 cells at 4 uM after 24 hrs by MTT assay; format: functional, cell-based; outline: as §1
[13] = tested on: HepG2; assay: Cytotoxicity against human HepG2 cells after 24 hrs by MTT assay; format: functional, cell-based; conditions: HepG2, 24 h; outline: as §1
[14] = tested on: HepG2; assay: Down regulation of phosphorylated JNK protein in human HepG2 cells at 4 uM after 24 hrs by Western blot analysis; format: functional, cell-based
Outline: (§4)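 HepG2 cells exposed 24 h to compounds at 4 µM, with an untreated control and a YM-201627 reference. Lysates were resolved at 50 µg protein per lane on 12% SDS-PAGE and transferred to PVDF. Membranes were blocked 2 h at RT in TBST with 5% blocking powder, probed with primary antibody at 4 °C overnight and then HRP secondary (1:2000) 1 h at RT. Detection by chemiluminescence, with β-actin as loading control.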

[15] = tested on: HepG2; assay: Antiproliferative activity against human HepG2 cells assessed as down regulation of NF-kappaB protein at 4 uM after 24 hrs by Western blot analysis; format: functional, cell-based; outline: as §4
[16] = tested on: HepG2; assay: Induction of apoptosis in human HepG2 cells assessed as caspase3 activation at 4 uM by fluorimetric analysis relative to control; format: functional
Outline: (§5)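 HepG2 cells were treated with compound at 4 µM, with an untreated control. Lysates were mixed with 2× reaction buffer containing DTT, caspase-3 substrate was added and the mix was incubated 1 h at 37 °C. Fluorescence was read at ex 400/em 505 nm and expressed as activity relative to the untreated control.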

[17] = tested on: HepG2; assay: Down regulation of PKCalpha protein in human HepG2 cells at 4 uM after 24 hrs by Western blot analysis; format: functional, cell-based; outline: as §4
[18] = tested on: HepG2; assay: Upregulation of Chk2 protein in human HepG2 cells at 4 uM after 24 hrs by Western blot analysis; format: functional, cell-based; outline: as §4
[19] = tested on: HepG2; assay: Down regulation of c-jun protein in human HepG2 cells at 4 uM after 24 hrs by Western blot analysis; format: functional, cell-based; outline: as §4
[20] = tested on: HepG2; assay: Induction of cell cycle arrest at G2/M phase in human HepG2 cells assessed as down regulation of cyclin B1 at 4 uM after 24 hrs by Western blot analysis
[21] = tested on: HepG2; assay: Induction of apoptosis in human HepG2 cells assessed as caspase3 activation at 4 uM by fluorimetric analysis; format: functional, cell-based; outline: as §5
[22] = tested on: HepG2; assay: Down regulation of […] protein in human HepG2 cells at 4 uM after 24 hrs by Western blot analysis; format: functional, cell-based; outline: as §4
[23] = tested on: HepG2; assay: Down regulation of p38 MPAK protein in human HepG2 cells at 4 uM after 24 hrs by Western blot analysis; format: functional, cell-based; outline: as §4

Cc1ccc2c(c1)sc1nc(-c3ccccc3)c(CN3CCOCC3)n12
Activity [1]: Active
Activity [2]: 8.2%
Ratio IC50 [3]: 5
Activity [4]: 20.9%
IC50 [5]: 7.59 µM
Activity [6]: Active
Activity [7]: 70.89%
IC50 [8]: 19 µM
IC50 [9]: 3.8 µM
Ratio IC50 [10]: 5.78
Ratio IC50 [11]: 2.5
Activity [12]: Active
IC50 [13]: 3.29 µM

CCOc1ccc2c(c1)sc1nc(-c3ccccc3)c(CN3CCCC3)n12
Activity [1]: Active
Activity [2]: 12.64%
Activity [4]: 27.23%
IC50 [5]: 4.3 µM
Activity [6]: Active
Activity [7]: 60.12%
IC50 [8]: 18.8 µM
IC50 [9]: 3.76 µM
Ratio IC50 [10]: 5
Activity [12]: Active
IC50 [13]: 3.76 µM

c1ccc(-c2nc3sc4ccccc4n3c2CN2CCCC2)cc1
Activity [1]: Active
Activity [2]: 10.52%
Ratio IC50 [3]: 4.78
Activity [4]: 29.27%
IC50 [5]: 4.65 µM
Activity [6]: Active
Activity [7]: 60.2%
IC50 [8]: 18.5 µM
IC50 [9]: 3.87 µM
Ratio IC50 [10]: 6.15
Ratio IC50 [11]: 3.98
Activity [12]: Active
IC50 [13]: 3.01 µM

CCOc1ccc2c(c1)sc1nc(-c3ccccc3)c(CN3CCN(c4ccccn4)CC3)n12
Activity [1]: Active
Activity [14]: Active
Activity [15]: Active
fold change (FC) [16]: 2
Activity [2]: 13.42%
Activity [17]: Active
Ratio IC50 [3]: 3.59
Activity [18]: Active
Activity [4]: 31.33%
IC50 [5]: 4.36 µM
Activity [6]: Active
Activity [19]: Active
Activity [7]: 55.24%
IC50 [8]: 16 µM
IC50 [9]: 4.45 µM
Activity [20]: Active
Ratio IC50 [10]: 5.63
Activity [21]: Active
Activity [22]: Active
Ratio IC50 [11]: 3.67
Activity [12]: Active
Activity [23]: Active
IC50 [13]: 2.84 µM
